Values after ≈ are worked out from the molar mass of the structure shown. Blank lines part the entries; values can stand above or below the molecule they belong to.
Tests used:
Staphylococcus aureus [1] = experiment: Antibacterial activity against methicillin-resistant Staphylococcus aureus SAU1009; type: functional
How it was run: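 MIC against MRSA strain SAU1009.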

[2] = target: T1, Amine oxidase [flavin-containing] A (Homo sapiens, UniProt P21397); experiment: Inhibition of human recombinant MAO-A expressed in yeast after 1 hr by luciferin-based luminescence assay
T1 sequence (P21397 whole entry): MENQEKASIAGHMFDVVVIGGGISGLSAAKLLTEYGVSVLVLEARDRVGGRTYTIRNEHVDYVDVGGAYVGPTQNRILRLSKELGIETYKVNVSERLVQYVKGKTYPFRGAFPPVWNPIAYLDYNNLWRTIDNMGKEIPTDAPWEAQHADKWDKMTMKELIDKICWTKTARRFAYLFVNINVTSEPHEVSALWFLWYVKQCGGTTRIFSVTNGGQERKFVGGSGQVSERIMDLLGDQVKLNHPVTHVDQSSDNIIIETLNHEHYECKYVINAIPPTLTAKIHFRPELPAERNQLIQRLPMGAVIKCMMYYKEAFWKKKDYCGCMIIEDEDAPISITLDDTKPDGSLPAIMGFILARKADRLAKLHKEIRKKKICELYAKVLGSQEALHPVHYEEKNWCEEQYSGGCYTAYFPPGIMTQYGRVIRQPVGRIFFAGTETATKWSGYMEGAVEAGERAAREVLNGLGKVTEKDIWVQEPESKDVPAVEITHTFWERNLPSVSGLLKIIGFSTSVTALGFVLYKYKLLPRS

Staphylococcus aureus [3] = experiment: Antibacterial activity against Staphylococcus aureus in po dosed mouse septicemia model; type: functional
Staphylococcus aureus [4] = experiment: Antibacterial activity against Staphylococcus aureus by agar dilution method; type: functional
How it was run: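 MIC determined by agar dilution across S. aureus/MRSA isolates; MIC90 is the concentration inhibiting 90% of strains tested.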

SMILES: COC(=O)NC[C@H]1CN(c2cc(F)c(N3C=CC(=O)CC3)c(F)c2F)C(=O)O1
MIC (Staphylococcus aureus [1]): 2 µg/mL (≈ 5.01 µM)
IC50 [2]: 61.1 µM
ED50 (Staphylococcus aureus [3]): 6.3 mg/kg

SMILES: O=C1C=CN(c2c(F)cc(N3C[C@H](Cn4ccnn4)OC3=O)c(F)c2F)CC1
MIC (Staphylococcus aureus [1]): 1 µg/mL (≈ 2.54 µM)
IC50 [2]: > 254 µM
ED50 (Staphylococcus aureus [3]): 10 mg/kg

SMILES: O=C1C=CN(c2ccc(N3C[C@H](COc4ccon4)OC3=O)c(F)c2F)CC1
MIC (Staphylococcus aureus [1]): 4 µg/mL (≈ 10.2 µM)
ED50 (Staphylococcus aureus [3]): > 20 mg/kg

MIC90 (Staphylococcus aureus [4]): 4 µg/mL (≈ 10.7 µM)
SMILES: CC(=O)NC[C@H]1CN(c2cc(F)c(N3CCOCC3)c(F)c2F)C(=O)O1

— ChEMBL document CHEMBL3286113, “New potent antibacterial oxazolidinone (MRX-I) with an improved class safety profile” (J Med Chem, 2014)
